Screening data (PubChem BioAssay)
MrgX1 PAM: positive allosteric modulators of MrgX1, primary screen, HEK293 cells, Fluo-4 calcium flux | B-score at 10 µM | FDSS; stronger effect = higher value | 0.63% of 310,000 active;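 active means plate-corrected calcium response at least 3 library SD above typical, normal starting fluorescence, not activating the receptor alone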;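 further: compound read alongside a low EC10 to EC30 dose of BAM8-22 agonist; peak minus trough fluorescence over baseline measured at the second addition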
Target sequence (Q96LB2 whole entry, looked up): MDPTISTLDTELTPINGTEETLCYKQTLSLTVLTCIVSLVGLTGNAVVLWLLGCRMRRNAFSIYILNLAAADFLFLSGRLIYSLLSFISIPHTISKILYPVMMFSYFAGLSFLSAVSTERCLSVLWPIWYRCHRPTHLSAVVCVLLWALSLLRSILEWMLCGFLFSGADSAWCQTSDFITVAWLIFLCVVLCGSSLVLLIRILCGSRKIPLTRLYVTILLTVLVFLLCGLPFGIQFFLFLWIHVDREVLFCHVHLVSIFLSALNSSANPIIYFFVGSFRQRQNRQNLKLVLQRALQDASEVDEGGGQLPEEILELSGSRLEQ
MrgX1 antagonist: antagonists of human MrgX1 receptor, primary screen, HEK293 cells, Fluo-4 calcium flux; 1.3% of 310,000 active; BAM8-22 antagonism; stronger effect = lower value; B-score at 10 µM; Mas-related G-protein coupled receptor member X1 (Homo sapiens), Q96LB2;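 active means calcium-response B-score plate-corrected more than 3 library SD below zero, starting fluorescence within 5 deviations, no agonist response on first addition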;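 further: peak minus trough fluorescence over baseline after final BAM8-22 challenge near maximal dose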
MrgX1 agonist: agonists of human MrgX1 receptor, primary screen, HEK293 cells, Fluo-4 calcium flux; Mas-related G-protein coupled receptor member X1 (Homo sapiens), Q96LB2; Fluo-4 calcium fluorescence, agonist mode; stronger effect = higher value; B-score at 10 µM; 0.44% of 310,000 active;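 active means calcium response B-score plate-corrected fluorescence ratio at least 3 library SD, with starting fluorescence B-score inside 5 SD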
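System – MrgX1-expressing HEK293 cells · Incubation – cells plated overnight, dye loaded 0.5 h 37 °C, 0.5 h room temperature · Technique – kinetic Fluo-4 NW fluorescence of intracellular calcium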
RGS4 block: RGS4 inhibitors, primary screen, cell-based, HEK293 M3R inducible RGS4, calcium flux; AID 463165, 2010; 0.45% of 310,000 active; B-score at 10 µM; Fluo-4 calcium flux; stronger effect = higher value; triggered by carbachol at its EC20; Regulator of G-protein signaling 4 (Homo sapiens), P49798;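 active means B-score, a plate-corrected calcium signal, over three deviations above library mean, with baseline fluorescence within five deviations of library mean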;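 further: RGS4 expression induced by doxycycline in cells with stable M3 receptor; B-score is computed from the integrated fluorescence ratio over baseline after carbachol; higher B-score means a larger calcium signal and so more RGS4 inhibition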
Target sequence (P49798 whole entry, looked up): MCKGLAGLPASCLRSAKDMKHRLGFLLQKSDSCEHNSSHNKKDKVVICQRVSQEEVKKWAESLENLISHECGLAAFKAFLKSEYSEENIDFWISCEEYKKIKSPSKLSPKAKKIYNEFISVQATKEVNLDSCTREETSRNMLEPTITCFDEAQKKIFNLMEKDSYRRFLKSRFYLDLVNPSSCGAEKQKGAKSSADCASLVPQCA
RGS4 act: RGS4 potentiators or activators, primary screen, cell-based, HEK293 M3R inducible RGS4, calcium flux; AID 463111, 2010; carbachol calcium flux Fluo4; stronger effect = lower value; 0.92% of 310,000 active; B-score at 10 µM;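 active means B-score of the integrated calcium signal more than 4 SD below the library mean, with starting fluorescence not abnormally high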;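 further: negative B-score means reduced calcium response which marks RGS4 activation or potentiation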
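Assay system: Inducible-RGS4 HEK293 cells carrying M3 receptor | Schedule: Compound preincubation 20 min at room temperature before agonist | Signal: Kinetic calcium fluorescence imaging with Fluo4-AM dye, 2 µM | Read-out basis: B score from integrated fluorescence ratio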
RGS4 act valid: reduced carbachol calcium response, RGS4-induced M3R cells, confirmation, RGS4 activator project, cell-based, HEK293 M3R/RGS4 inducible, calcium flux, duplicate; shares compounds with RGS4 act; carbachol calcium flux Fluo4; inhibition, % at 10 µM; 89% of 1,100 active; AID 602282, 2012;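 active means inhibition above 3 SD of the buffer control wells, cut at about 41% in these data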;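 further: signal is the integrated peak-minus-minimum Fluo4 fluorescence over baseline ratio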
RGS4 act ctr: RGS4 activator counter-screen hit in non-induced cells. AID 602283. 82% of 1,100 active. shares compounds with RGS4 act. inhibition, % at 10 µM. HEK293 M3R non-induced RGS4, Fluo4 calcium flux; after carbachol challenge at its EC90;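 active means inhibition exceeding 3 SD of buffer-only control wells, cut at about 26% in these data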;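 further: percent drop in integrated peak-minus-baseline over baseline Fluo4 ratio after carbachol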
Numbers without * were called inactive; i = inactive; nt = no result shown; ! = not active in a repeat. This is a sample that favours compounds with a hit; in the whole collection about 3.5% have one here.

SMILES	MrgX1 PAM	MrgX1 antagonist	MrgX1 agonist	RGS4 block	RGS4 act	RGS4 act valid	RGS4 act ctr
c1ccc(Nc2ccc3c4c(cccc24)CC3)cc1	i	i	i	i	i	nt	nt
CN1CCN(CCNC(=O)c2ccc3nc(-c4ccc(F)cc4)c(-c4ccc(F)cc4)nc3c2)CC1	i	i	i	i	-9.7*	90*	84*
COc1cc(C#N)c(NC(=S)N2CCOCC2)cc1OC	i	i	i	i	i	nt	nt
COc1ccccc1-c1nc(SCC(=O)N(C)c2ccccc2)c2c(=O)n(C)c(=O)n(C)c2n1	i	i	i	i	i	nt	nt
CCCN1CCN(c2ncnc3scc(C4COc5ccccc5O4)c23)CC1 (stereo not given)	i	i	i	i	-12*	92*	62*
COc1ccc(C(=O)C(CCCCC(CN(C)C)C(=O)c2ccc(OC)cc2)CN(C)C)cc1 (stereo not given)	i	i	i	i	i	nt	nt
FC(F)(F)c1cccc(NCc2n[nH]c(=S)n2C2CCCCC2)c1	i	i	i	i	-8.4*	85*	52*
CCn1c(=NC(=O)c2cccc(N3C(=O)CCC3=O)c2)sc2c(C)ccc(OC)c21	i	i	i	i	-8.6*	68*	30*
CCC(=O)Nc1nonc1-c1nc2ccccc2n1N(C(=O)CC)C(=O)CC	i	i	i	i	-8.6*	0	0
CN(CCC#N)C(=O)CC1(Cc2ccccc2)CCOC(C)(C)C1 (stereo not given)	i	i	i	i	i	nt	nt
COc1ccc(CCNC(=O)C(=O)NCC2CCCN2S(=O)(=O)c2ccccc2)cc1 (stereo not given)	i	i	i	i	-12*	88*	54*
CC(=O)NNC(=O)c1sc(=S)n2c1[nH]c(=O)c1sccc12	i	i	i	i	i	nt	nt
Cc1cnc(NC(=O)C2=C(O)c3ccccc3S(=O)(=O)N2C)s1	i	i	i	i	-9.5*!	0	0
N#C/C(=C/c1ccc(N2CCCCCC2)o1)c1cccc(F)c1	i	i	i	i	i	nt	nt
CN1CCN(CC(=O)N2c3ccccc3Sc3ccccc32)CC1	i	i	i	i	-11*	92*	76*
CC12CCC(C(=O)N3CCN(Cc4ccccc4)CC3)(OC1=O)C2(C)C (stereo not given)	i	i	i	i	i	nt	nt
CCOC(=O)C1CCN(c2c(C(=O)c3ccccc3)cnc3ccc(CC)cc23)CC1	i	i	i	i	-7.7*	90*	43*
COc1ccc(CN(C)C(=O)c2cc(-c3ccc(OC)c(OC)c3)nc3ccccc23)c(OC)c1	i	i	i	i	-9*	69*	84*
CCN(CC)CCC#CC(O)(c1ccccc1)c1ccccc1	i	i	i	i	-8.1*	93*	89*
CC1CCCN(C(=O)COC(=O)c2cc(-c3cccs3)nn2-c2ccccc2)C1 (stereo not given)	i	i	i	i	-10*	92*	70*
Cc1cc(NC(=O)c2ccc(N3C(=O)C4C5C=CC(C5)C4C3=O)cc2)no1 (stereo not given)	i	i	i	i	i	nt	nt
COCCC(=O)Nc1ccc2c(c1)CN(C(=O)c1ccc(CSC)o1)CC2	i	i	i	i	i	nt	nt
C=CCN1C(=O)/C(=C2\SC(N3CCOCC3)=NC2=O)c2cc(Br)ccc21	i	i	i	i	-8.6*	86*	63*
CCOC(=O)c1c(-c2ccccc2)oc2ccc(O)c(CN3CCN(C)CC3)c12	i	i	i	i	-8.1*	69*	49*
CCc1nc(SCC(=O)N2CCCc3ccccc32)c2oc3ccccc3c2n1	i	i	i	i	-9.4*	90*	71*
SMILES	MrgX1 PAM	MrgX1 antagonist	MrgX1 agonist	RGS4 block	RGS4 act	RGS4 act valid	RGS4 act ctr
C=CCn1c(SCC(=O)c2cccs2)nc2sc(C)c(C)c2c1=O	i	i	i	i	-9.4*	92*	38*
N#CC(C#N)=c1ccc2c(c1)N1C3=C(CCCC3)CC3CCCCC31N=2 (stereo not given)	i	i	i	i	-8.2*	84*	84*
Cc1nc([N+](=O)[O-])c(C(=O)OCc2ccccc2C#N)n1C	i	i	i	i	i	nt	nt
Cc1ccc(NC(=O)C2CCCN(S(=O)(=O)c3ccc4[nH]c(=O)ccc4c3)C2)cc1C (stereo not given)	i	i	i	i	i	nt	nt
O=C(/C=C/Nc1ccc(F)c(Cl)c1)c1ccccc1	i	i	i	i	i	nt	nt
CCOc1ccc(S(=O)(=O)N(CC(=O)NC2CCCCC2C)Cc2ccco2)cc1 (stereo not given)	i	i	i	i	-8.2*	0	0
Nc1nc(F)nc2c1ncn2[C@@H]1O[C@H](CO)[C@@H](O)[C@@H]1O	i	i	i	i	i	nt	nt
Oc1ccccc1Oc1ncc(Br)c(N2CCOCC2)n1	i	i	i	i	-11*	92*	64*
COc1ccc(OC)c(S(=O)(=O)NCCCc2ccccc2)c1	i	i	i	i	i	nt	nt
CN(c1ccc(C(=O)N/N=C/c2cccc([N+](=O)[O-])c2)cc1)S(=O)(=O)c1ccccc1	i	i	i	i	i	nt	nt
CCCCn1c(N)c(N(CC(C)C)C(=O)c2oc3ccc(Br)cc3c2C)c(=O)[nH]c1=O	i	i	i	i	i	nt	nt
CC(=O)Nc1ccc(S(=O)(=O)NCc2ccc(C(=O)NCc3ccc(Cl)cc3)cc2)cc1	i	i	i	i	i	nt	nt
CC(C)(C)n1cn[nH]c1=S	i	i	i	i	i	nt	nt
O=[N+]([O-])c1cccc(-c2noc3c2-c2nc(Cc4cccc5ccccc45)sc2CC3)c1	i	i	i	i	i	nt	nt
COC(=O)c1ccc(OC)c(CSc2nnc(-c3ccc(C(C)(C)C)cc3)o2)c1	i	i	i	i	-7.9*	58*	84*
COc1ccccc1N(CC(=O)NCC1CCCO1)C(=O)CNS(=O)(=O)c1ccc(Cl)cc1 (stereo not given)	i	i	i	i	i	nt	nt
Cc1cc(C)c2c(CN3CCN(Cc4ccc5c(c4)OCO5)CC3)cc(=O)oc2c1	i	i	i	i	-8.7*	91*	52*
Cc1c(NC(=O)C23CC4CC(CC(Br)(C4)C2)C3)c(=O)n(-c2ccccc2)n1C	i	i	i	i	i	nt	nt
